Experimental findings from ChEMBL document CHEMBL1128288, “7-Azetidinylquinolones as antibacterial agents. 3. Synthesis, properties and structure-activity relationships of the stereoisomers containing a 7-(3-amino-2-methyl-1-azetidinyl) moiety” (J Med Chem, 1995) are described below.

Common to all, as to assay type: functional
One assay concerns Bacillus cereus. The assay can be described thus: In vitro antibacterial activity measured as minimum inhibitory concentration was evaluated on Bacillus cereus ATCC 11778 (Bc). Particulars: Bacillus cereus, ATCC 11778; read-out: MIC. An outline of the steps: (§1)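 Serial 2-fold agar dilution in Mueller Hinton medium, run side by side with reference quinolones. Inoculum 10^5 cfu/mL; compound range 0.007–16 µg/mL.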

For another assay, the system named is Bacillus subtilis. Nature of the assay: In vitro antibacterial activity measured as minimum inhibitory concentration was evaluated on Bacillus subtilis ATCC 6633(Bs). Particulars: Bacillus subtilis, ATCC 6633; read-out: MIC. The gist of the method: as §1
A further assay relates to Enterobacter cloacae. The assay can be described thus: In vitro antibacterial activity measured as minimum inhibitory concentration, was evaluated on Enterobacter cloacae ATCC 23355 (Ecl). Particulars: Enterobacter cloacae, ATCC 23355; read-out: MIC.
In a further assay the test system is Klebsiella pneumoniae. The assay can be described thus: In vitro antibacterial activity measured as minimum inhibitory concentration was evaluated on klebsiella pneumoniae ATCC 10031 (Kp). As to conditions: Klebsiella pneumoniae, ATCC 10031; read-out: MIC. An outline of the steps:
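Serial 2-fold agar dilution in Mueller Hinton medium, run side by side with reference quinolones.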

The next assay has as its system Proteus vulgaris. The assay can be described thus: In vitro antibacterial activity measured as minimum inhibitory concentration was evaluated on proteus vulgaris ATCC 8427 (Pv). As to conditions: Proteus vulgaris, ATCC 8427; read-out: MIC. The gist of the method:
as §1

Assay [1] concerns Pseudomonas aeruginosa. The assay can be described thus: In vitro antibacterial activity measured as minimum inhibitory concentration was evaluated on Pseudomonas aeruginosa ATCC 10145 (Pa). Particulars: Pseudomonas aeruginosa, ATCC 10145; read-out: MIC. An outline of the steps:
as §1

For assay [2], the system named is Staphylococcus aureus. The assay can be described thus: In vitro antibacterial activity measured as minimum inhibitory concentration was evaluated on Staphylococcus aureus ATCC 25178 (Sa). As to conditions: Staphylococcus aureus, ATCC 25178; read-out: MIC. An outline of the steps: as §1
Assay [3] concerns Staphylococcus epidermidis. Nature of the assay: In vitro antibacterial activity measured as minimum inhibitory concentration was evaluated on Staphylococcus epidermidis ATCC 155-1 (Se). Particulars: Staphylococcus epidermidis, ATCC 155-1; read-out: MIC. The gist of the method:
as §1

A further assay relates to Enterococcus faecalis. Nature of the assay: In vitro antibacterial activity measured as minimum inhibitory concentration was evaluated on Streptococcus faecalis ATCC 10541 (Sf). Particulars: Enterococcus faecalis, ATCC 10541; read-out: MIC. An outline of the steps: as §1
In assay [4] the test system is Escherichia coli. The assay can be described thus: In vitro antibacterial activity measured as minimum inhibitory concentration, was evaluated on Escherichia coli ATCC 23559(Ec). Particulars: Escherichia coli, ATCC 23559; read-out: MIC. An outline of the steps:
as §1

The test system of another assay is Morganella morganii. The assay can be described thus: In vitro antibacterial activity measured as minimum inhibitory concentration was evaluated on morganella morganii ATCC 8019 (Mm). As to conditions: Morganella morganii, ATCC 8019; read-out: MIC. An outline of the steps:
as §1

For assay [5], the system named is Pseudomonas aeruginosa. Nature of the assay: In vivo efficacy as ED50 against Pseudomonas aeruginosa HS-116 by oral administration in mice. Particulars: Pseudomonas aeruginosa, po; read-out: ED50. The gist of the method:
(§2)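 Mice, 4 groups of 10, infected intraperitoneally with slightly more than the LD100 of the organism. A single oral dose was given immediately after infection, with four doses (one per group) chosen from in vitro activity. Survival was scored after one week. ED50 (total dose, mg/kg, protecting 50%) was interpolated among group survival rates.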

Assay [6] has as its system Staphylococcus aureus. The assay can be described thus: In vivo efficacy as ED50 against Staphylococcus aureus HS-93 by oral administration in mice. Particulars: Staphylococcus aureus, po; read-out: ED50. An outline of the steps:
as §2

Assay [7] relates to Escherichia coli. Nature of the assay: In vivo efficacy as ED50 against Escherichia coli HM-42 by oral administration in mice. Particulars: Escherichia coli, po; read-out: ED50. An outline of the steps:
as §2

Values after ≈ are worked out from the molar mass of the structure shown.

As a reminder, the MIC is the smallest concentration in the dilution series that meets the test's criterion for growth inhibition. For orientation: ED50 means the midpoint of the dose-response relation.

As to `C[C@@H]1[C@@H](N)CN1c1c(F)cc2c(=O)c(C(=O)O)cn(-c3ccc(F)cc3F)c2c1Cl`, the MIC worked out at 1 µg/mL (≈ 2.28 µM) in the assay on Bacillus cereus; 0.12 µg/mL (≈ 0.274 µM) in the assay on Bacillus subtilis; 0.25 µg/mL (≈ 0.571 µM) in the assay on Enterobacter cloacae; 0.5 µg/mL (≈ 1.14 µM) in the assay with Klebsiella pneumoniae; 1 µg/mL (≈ 2.28 µM) in the assay on Proteus vulgaris; 2 µg/mL (≈ 4.57 µM) with Pseudomonas aeruginosa [1]. In addition, the MIC with Staphylococcus aureus [2] worked out at 0.25 µg/mL (≈ 0.571 µM); in [3], 0.5 µg/mL (≈ 1.14 µM); with Enterococcus faecalis it was 2 µg/mL (≈ 4.57 µM); with Escherichia coli [4], 0.25 µg/mL (≈ 0.571 µM); in the assay with Morganella morganii, 0.5 µg/mL (≈ 1.14 µM).
For `Cc1c(F)c(N2C[C@H](N)[C@H]2C)nc2c1c(=O)c(C(=O)O)cn2C1CC1`, the MIC in the assay with Bacillus cereus came out at 0.25 µg/mL (≈ 0.722 µM); with Bacillus subtilis, 0.25 µg/mL (≈ 0.722 µM); in the assay on Enterobacter cloacae, 0.12 µg/mL (≈ 0.346 µM); in the assay with Klebsiella pneumoniae, 0.12 µg/mL (≈ 0.346 µM); with Proteus vulgaris it was 0.25 µg/mL (≈ 0.722 µM); in the assay with Pseudomonas aeruginosa [1], 0.5 µg/mL (≈ 1.44 µM). Also, the minimum inhibitory concentration (MIC) (in the assay on Staphylococcus aureus [2]; in assay [3]; in the assay with Enterococcus faecalis; in the assay with Escherichia coli [4]; in the assay on Morganella morganii) was 0.12 µg/mL (≈ 0.346 µM) in each case.
On to `CC1C(N)CN1c1nc2c(cc1F)c(=O)c(C(=O)O)cn2-c1ccc(F)cc1F` (centres undefined), for which the MIC in the assay with Bacillus subtilis came out at 0.06 µg/mL (≈ 0.148 µM); with Klebsiella pneumoniae, 0.06 µg/mL (≈ 0.148 µM); in the assay with Proteus vulgaris, 1 µg/mL (≈ 2.47 µM); in the assay on Pseudomonas aeruginosa [1] it was 1 µg/mL (≈ 2.47 µM); with Enterococcus faecalis, 1 µg/mL (≈ 2.47 µM); with Escherichia coli [4] it was 0.12 µg/mL (≈ 0.297 µM). Also, the ED50 with Pseudomonas aeruginosa [5] turned out to be 140 mg/kg; in the assay on Staphylococcus aureus [6] it was 8.9 mg/kg; with Escherichia coli [7] it was 3.3 mg/kg.
Consider `CC1C(N)CN1c1cc2c(cc1F)c(=O)c(C(=O)O)cn2-c1ccc(F)cc1F` (centres undefined), for which the MIC with Bacillus subtilis is 0.03 µg/mL (≈ 0.0744 µM); in the assay on Proteus vulgaris, 0.5 µg/mL (≈ 1.24 µM); with Pseudomonas aeruginosa [1], 2 µg/mL (≈ 4.96 µM); in the assay on Enterococcus faecalis it was 1 µg/mL (≈ 2.48 µM); with Escherichia coli [4] it was 0.06 µg/mL (≈ 0.149 µM). The ED50 in the assay with Pseudomonas aeruginosa [5] was 78 mg/kg; in the assay with Staphylococcus aureus [6], 8.1 mg/kg; in the assay on Escherichia coli [7], 6 mg/kg.
`C[C@H]1COc2c(N3CC(N(C)C)C3)c(F)cc3c(=O)c(C(=O)O)cn1c23`: the MIC in the assay with Bacillus cereus stood at 0.06 µg/mL (≈ 0.166 µM); with Bacillus subtilis, 0.015 µg/mL (≈ 0.0415 µM); in the assay with Enterobacter cloacae it was 0.06 µg/mL (≈ 0.166 µM); in the assay with Klebsiella pneumoniae, 0.015 µg/mL (≈ 0.0415 µM); with Proteus vulgaris, 0.25 µg/mL (≈ 0.692 µM); with Pseudomonas aeruginosa [1], 4 µg/mL (≈ 11.1 µM). For the same compound, the MIC in the assay with Staphylococcus aureus [2] amounted to 0.12 µg/mL (≈ 0.332 µM); in assay [3] it was 0.12 µg/mL (≈ 0.332 µM); in the assay on Enterococcus faecalis it was 2 µg/mL (≈ 5.53 µM); in the assay on Escherichia coli [4] it was 0.06 µg/mL (≈ 0.166 µM); with Morganella morganii it was 0.12 µg/mL (≈ 0.332 µM).
For `CC1C(N)CN1c1nc2c(cc1F)c(=O)c(C(=O)O)cn2C1CC1` (centres undefined), the MIC in the assay on Bacillus cereus is 0.06 µg/mL (≈ 0.181 µM); in the assay on Bacillus subtilis, 0.03 µg/mL (≈ 0.0903 µM); in the assay with Enterobacter cloacae, 0.03 µg/mL (≈ 0.0903 µM); in the assay with Klebsiella pneumoniae, 0.03 µg/mL (≈ 0.0903 µM); in the assay on Proteus vulgaris, 0.06 µg/mL (≈ 0.181 µM); in the assay with Pseudomonas aeruginosa [1], 0.5 µg/mL (≈ 1.5 µM). Also, the minimum inhibitory concentration (MIC) with Escherichia coli [4] and with Morganella morganii was 0.03 µg/mL (≈ 0.0903 µM) in each case. In addition, the ED50 in the assay with Pseudomonas aeruginosa [5] was 95 mg/kg; with Staphylococcus aureus [6], 13.8 mg/kg; with Escherichia coli [7], 3.5 mg/kg.
Turning to `C[C@H]1COc2c(N3CC(N)C3)c(F)cc3c(=O)c(C(=O)O)cn1c23`, the MIC in the assay with Bacillus cereus was found to be 0.12 µg/mL (≈ 0.36 µM); with Bacillus subtilis, 0.06 µg/mL (≈ 0.18 µM); in the assay with Enterobacter cloacae, 0.015 µg/mL (≈ 0.045 µM); in the assay with Klebsiella pneumoniae, 0.015 µg/mL (≈ 0.045 µM); in the assay on Proteus vulgaris it was 0.25 µg/mL (≈ 0.75 µM); in the assay on Pseudomonas aeruginosa [1], 0.25 µg/mL (≈ 0.75 µM). In addition, the MIC in the assay on Staphylococcus aureus [2] was determined as 0.12 µg/mL (≈ 0.36 µM); in [3], 0.06 µg/mL (≈ 0.18 µM); in the assay with Enterococcus faecalis, 0.12 µg/mL (≈ 0.36 µM); in the assay with Escherichia coli [4], 0.015 µg/mL (≈ 0.045 µM); with Morganella morganii, 0.06 µg/mL (≈ 0.18 µM).
In the case of `C[C@@H]1[C@@H](N)CN1c1c(F)c(N)c2c(=O)c(C(=O)O)cn(-c3ccc(F)cc3F)c2c1F`, the MIC is 0.12 µg/mL (≈ 0.275 µM) in the assay with Bacillus cereus; 0.03 µg/mL (≈ 0.0687 µM) in the assay on Bacillus subtilis; 0.12 µg/mL (≈ 0.275 µM) in the assay on Enterobacter cloacae; 0.25 µg/mL (≈ 0.573 µM) in the assay with Klebsiella pneumoniae; 0.5 µg/mL (≈ 1.15 µM) with Proteus vulgaris; 0.5 µg/mL (≈ 1.15 µM) in the assay on Pseudomonas aeruginosa [1]. Besides, the MIC was 0.06 µg/mL (≈ 0.137 µM) in the assay on Staphylococcus aureus [2]; 0.12 µg/mL (≈ 0.275 µM) in [3]; 0.12 µg/mL (≈ 0.275 µM) in the assay with Enterococcus faecalis; 0.03 µg/mL (≈ 0.0687 µM) in the assay on Escherichia coli [4]; 0.12 µg/mL (≈ 0.275 µM) in the assay with Morganella morganii.
Take `CC1COc2c(N3CC(C)(N)C3)c(F)cc3c(=O)c(C(=O)O)cn1c23` (single isomer, unassigned): the minimum inhibitory concentration (MIC) amounted to 4 µg/mL (≈ 11.5 µM) in the assay on Bacillus cereus; 2 µg/mL (≈ 5.76 µM) with Bacillus subtilis; 4 µg/mL (≈ 11.5 µM) in the assay with Enterobacter cloacae; 8 µg/mL (≈ 23 µM) with Klebsiella pneumoniae; 8 µg/mL (≈ 23 µM) in the assay on Proteus vulgaris; 32 µg/mL (≈ 92.1 µM) in the assay with Pseudomonas aeruginosa [1]. Besides, the minimum inhibitory concentration (MIC) is 4 µg/mL (≈ 11.5 µM) with Staphylococcus aureus [2]; 4 µg/mL (≈ 11.5 µM) in assay [3]; 4 µg/mL (≈ 11.5 µM) with Enterococcus faecalis; 8 µg/mL (≈ 23 µM) with Escherichia coli [4]; 8 µg/mL (≈ 23 µM) in the assay with Morganella morganii.
